# Results as given in ChEMBL document CHEMBL1153560, “In vitro activities of doripenem and six comparator drugs against 423 aerobic and anaerobic bacterial isolates from infected diabetic foot wounds” (2008).
# Legend:
# Assay type in all cases: functional
# Prevotella bivia [1] = experiment: Antibacterial activity against Prevotella bivia isolated from patient with diabetic foot infection after 44 to 48 hrs by agar dilution method
# Summary of the method: (§1)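 CLSI M11-A7 agar dilution: serial twofold drug dilutions made on the test day and added to molten agar. Spots of 10^5 CFU were applied by replicator, with drug-free control plates inoculated before and after each set. Incubation was 44 to 48 h at 37°C in an anaerobic chamber. MIC was the lowest concentration giving no growth or a marked change in growth versus controls.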
# Clostridium perfringens = experiment: Antibacterial activity against Clostridium perfringens isolated from patient with diabetic foot infection after 44 to 48 hrs by agar dilution method
# Summary of the method: (§2)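 Agar dilution per CLSI M11-A7. Twofold drug dilutions made on the test day and added to molten agar. Replicator-applied inoculum of 10^5 CFU/spot. Drug-free control plates inoculated before and after each drug set. Incubation at 37°C for 44 to 48 h, anaerobic chamber. MIC taken as the lowest concentration giving no growth or a marked change in growth versus controls.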
# [2] = tested on: Anaerocolumna aminovalerica; experiment: Antibacterial activity against Clostridium aminovalericum isolated from patient with diabetic foot infection after 44 to 48 hrs by agar dilution method; summary of the method: as §1
# Clostridium cadaveris [3] = experiment: Antibacterial activity against Clostridium cadaveris isolated from patient with diabetic foot infection after 44 to 48 hrs by agar dilution method; summary of the method: as §1
# [Clostridium] innocuum = Antibacterial activity against Clostridium innocuum isolated from patient with diabetic foot infection after 44 to 48 hrs by agar dilution method; summary of the method: as §1
# Lacrimispora sphenoides = experiment: Antibacterial activity against Clostridium sphenoides isolated from patient with diabetic foot infection after 44 to 48 hrs by agar dilution method; summary of the method: as §1
# Cutibacterium acnes = experiment: Antibacterial activity against Propionibacterium acnes isolated from patient with diabetic foot infection after 44 to 48 hrs by agar dilution method; summary of the method: as §1
# Anaerococcus prevotii [4] = experiment: Antibacterial activity against Anaerococcus prevotii isolated from patient with diabetic foot infection after 44 to 48 hrs by agar dilution method; summary of the method: as §1
# Anaerococcus tetradius = experiment: Antibacterial activity against Anaerococcus tetradius isolated from patient with diabetic foot infection after 44 to 48 hrs by agar dilution method; summary of the method: as §1
# Finegoldia magna [5] = experiment: Antibacterial activity against Finegoldia magna isolated from patient with diabetic foot infection after 44 to 48 hrs by agar dilution method; summary of the method: as §1
# [6] = tested on: Peptoniphilus asaccharolyticus; experiment: Antibacterial activity against Peptoniphilus asaccharolyticus isolated from patient with diabetic foot infection after 44 to 48 hrs by agar dilution method; summary of the method: as §1
# [7] = tested on: Peptostreptococcus anaerobius; experiment: Antibacterial activity against Peptostreptococcus anaerobius isolated from patient with diabetic foot infection after 44 to 48 hrs by agar dilution method; summary of the method: as §1
# Parvimonas micra [8] = experiment: Antibacterial activity against Peptostreptococcus micros isolated from patient with diabetic foot infection after 44 to 48 hrs by agar dilution method; summary of the method: as §1
# Bacteroides fragilis [9] = experiment: Antibacterial activity against Bacteroides fragilis isolated from patient with diabetic foot infection after 44 to 48 hrs by agar dilution method; summary of the method: as §1
# Bacteroides caccae [10] = experiment: Antibacterial activity against Bacteroides caccae isolated from patient with diabetic foot infection after 44 to 48 hrs by agar dilution method; summary of the method: as §1
# Bacteroides ovatus [11] = experiment: Antibacterial activity against Bacteroides ovatus isolated from patient with diabetic foot infection after 44 to 48 hrs by agar dilution method; summary of the method: as §1
# Bacteroides fragilis [12] = experiment: Antibacterial activity against Bacteroides fragilis isolated from patient with diabetic foot infection assessed as percent resistant isolates after 44 to 48 hrs by agar dilution method; summary of the method: as §2
# Bacteroides caccae [13] = experiment: Antibacterial activity against Bacteroides caccae isolated from patient with diabetic foot infection assessed as percent resistant isolates after 44 to 48 hrs by agar dilution method; summary of the method: as §2
# Bacteroides ovatus [14] = experiment: Antibacterial activity against Bacteroides ovatus isolated from patient with diabetic foot infection assessed as percent resistant isolates after 44 to 48 hrs by agar dilution method; summary of the method: as §2
# [15] = tested on: Bacteroides thetaiotaomicron; experiment: Antibacterial activity against Bacteroides thetaiotaomicron isolated from patient with diabetic foot infection after 44 to 48 hrs by agar dilution method; summary of the method: as §1
# Bacteroides uniformis [16] = experiment: Antibacterial activity against Bacteroides uniformis isolated from patient with diabetic foot infection after 44 to 48 hrs by agar dilution method; summary of the method: as §1
# Phocaeicola vulgatus = experiment: Antibacterial activity against Bacteroides vulgatus isolated from patient with diabetic foot infection after 44 to 48 hrs by agar dilution method; summary of the method: as §1
# Parabacteroides merdae [17] = experiment: Antibacterial activity against Parabacteroides merdae isolated from patient with diabetic foot infection after 44 to 48 hrs by agar dilution method; summary of the method: as §1
# [18] = tested on: Porphyromonas asaccharolytica; experiment: Antibacterial activity against Porphyromonas asaccharolyticus isolated from patient with diabetic foot infection after 44 to 48 hrs by agar dilution method; summary of the method: as §1
# Bacteroides uniformis [19] = experiment: Antibacterial activity against Bacteroides uniformis isolated from patient with diabetic foot infection assessed as percent resistant isolates after 44 to 48 hrs by agar dilution method; summary of the method: as §2
# [20] = tested on: Parabacteroides distasonis; experiment: Antibacterial activity against Parabacteroides distasonis isolated from patient with diabetic foot infection assessed as percent resistant isolates after 44 to 48 hrs by agar dilution method; summary of the method: as §2
# Parabacteroides merdae [21] = experiment: Antibacterial activity against Parabacteroides merdae isolated from patient with diabetic foot infection assessed as percent resistant isolates after 44 to 48 hrs by agar dilution method; summary of the method: as §2
# Porphyromonas somerae = experiment: Antibacterial activity against Porphyromonas somerae isolated from patient with diabetic foot infection assessed as percent resistant isolates after 44 to 48 hrs by agar dilution method; summary of the method: as §2
# Prevotella bivia [22] = experiment: Antibacterial activity against Prevotella bivia isolated from patient with diabetic foot infection assessed as percent resistant isolates after 44 to 48 hrs by agar dilution method; summary of the method: as §2
# [23] = tested on: Anaerocolumna aminovalerica; experiment: Antibacterial activity against Clostridium aminovalericum isolated from patient with diabetic foot infection assessed as percent resistant isolates after 44 to 48 hrs by agar dilution method; summary of the method: as §2
# Clostridium cadaveris [24] = experiment: Antibacterial activity against Clostridium cadaveris isolated from patient with diabetic foot infection assessed as percent resistant isolates after 44 to 48 hrs by agar dilution method; summary of the method: as §2
# [25] = tested on: Clostridium malenominatum; experiment: Antibacterial activity against Clostridium malenominatum isolated from patient with diabetic foot infection assessed as percent resistant isolates after 44 to 48 hrs by agar dilution method; summary of the method: as §2
# Anaerococcus prevotii [26] = experiment: Antibacterial activity against Anaerococcus prevotii isolated from patient with diabetic foot infection assessed as percent resistant isolates after 44 to 48 hrs by agar dilution method; summary of the method: as §2
# Finegoldia magna [27] = experiment: Antibacterial activity against Finegoldia magna isolated from patient with diabetic foot infection assessed as percent resistant isolates after 44 to 48 hrs by agar dilution method; summary of the method: as §2
# [28] = tested on: Peptoniphilus asaccharolyticus; experiment: Antibacterial activity against Peptoniphilus asaccharolyticus isolated from patient with diabetic foot infection assessed as percent resistant isolates after 44 to 48 hrs by agar dilution method; summary of the method: as §2
# [29] = tested on: Peptostreptococcus anaerobius; experiment: Antibacterial activity against Peptostreptococcus anaerobius isolated from patient with diabetic foot infection assessed as percent resistant isolates after 44 to 48 hrs by agar dilution method; summary of the method: as §2
# Parvimonas micra [30] = experiment: Antibacterial activity against Peptostreptococcus micros isolated from patient with diabetic foot infection assessed as percent resistant isolates after 44 to 48 hrs by agar dilution method; summary of the method: as §2
smiles,measurement,setting,value
C[C@@H](O)[C@H]1C(=O)N2C(C(=O)O)=C(S[C@@H]3CN[C@H](C(=O)Nc4cccc(C(=O)O)c4)C3)[C@H](C)[C@H]12 [ERTAPENEM],MIC50,Prevotella bivia [1],0.25 µg/mL
same,MIC90,Prevotella bivia [1],0.5 µg/mL
same,MIC50,Clostridium perfringens,0.06 µg/mL
same,MIC90,Clostridium perfringens,0.125 µg/mL
same,MIC50,[2],0.25 µg/mL
same,MIC90,[2],2 µg/mL
same,MIC50,Clostridium cadaveris [3],0.25 µg/mL
same,MIC90,Clostridium cadaveris [3],2 µg/mL
same,MIC50,[Clostridium] innocuum,0.25 µg/mL
same,MIC90,[Clostridium] innocuum,2 µg/mL
same,MIC50,Lacrimispora sphenoides,0.25 µg/mL
same,MIC90,Lacrimispora sphenoides,2 µg/mL
same,MIC50,Cutibacterium acnes,0.125 µg/mL
same,MIC90,Cutibacterium acnes,0.25 µg/mL
same,MIC50,Anaerococcus prevotii [4],0.125 µg/mL
same,MIC90,Anaerococcus prevotii [4],0.25 µg/mL
same,MIC50,Anaerococcus tetradius,0.125 µg/mL
same,MIC90,Anaerococcus tetradius,0.25 µg/mL
same,MIC50,Finegoldia magna [5],0.06 µg/mL
same,MIC90,Finegoldia magna [5],0.125 µg/mL
same,MIC50,[6],≤ 0.015 µg/mL
same,MIC90,[6],0.25 µg/mL
same,MIC50,[7],0.25 µg/mL
same,MIC90,[7],0.5 µg/mL
same,MIC50,Parvimonas micra [8],0.25 µg/mL
same,MIC90,Parvimonas micra [8],0.5 µg/mL
same,MIC50,Bacteroides fragilis [9],0.25 µg/mL
same,MIC90,Bacteroides fragilis [9],1 µg/mL
same,MIC50,Bacteroides caccae [10],1 µg/mL
same,MIC90,Bacteroides caccae [10],2 µg/mL
same,MIC50,Bacteroides ovatus [11],1 µg/mL
same,MIC90,Bacteroides ovatus [11],2 µg/mL
same,Activity,Bacteroides fragilis [12],0%
same,Activity,Bacteroides caccae [13],0%
same,Activity,Bacteroides ovatus [14],0%
same,MIC50,[15],1 µg/mL
same,MIC90,[15],2 µg/mL
same,MIC50,Bacteroides uniformis [16],1 µg/mL
same,MIC90,Bacteroides uniformis [16],2 µg/mL
same,MIC50,Phocaeicola vulgatus,1 µg/mL
same,MIC90,Phocaeicola vulgatus,2 µg/mL
same,MIC50,Parabacteroides merdae [17],1 µg/mL
same,MIC90,Parabacteroides merdae [17],2 µg/mL
same,MIC50,[18],≤ 0.015 µg/mL
same,MIC90,[18],0.06 µg/mL
same,Activity,Bacteroides uniformis [19],0%
same,Activity,[20],0%
same,Activity,Parabacteroides merdae [21],0%
same,Activity,Porphyromonas somerae,0%
same,Activity,Prevotella bivia [22],0%
same,Activity,[23],0%
same,Activity,Clostridium cadaveris [24],0%
same,Activity,[25],0%
same,Activity,Anaerococcus prevotii [26],0%
same,Activity,Finegoldia magna [27],0%
same,Activity,[28],0%
same,Activity,[29],0%
same,Activity,Parvimonas micra [30],0%
C[C@@H](O)[C@H]1C(=O)N2C(C(=O)O)=C(SCCNC=N)C[C@H]12 [IMIPENEM ANHYDROUS],MIC50,Prevotella bivia [1],0.03 µg/mL
same,MIC90,Prevotella bivia [1],0.03 µg/mL
same,MIC50,Clostridium perfringens,0.06 µg/mL
same,MIC90,Clostridium perfringens,0.125 µg/mL
same,MIC50,[2],0.25 µg/mL
same,MIC90,[2],2 µg/mL
same,MIC50,Clostridium cadaveris [3],0.25 µg/mL
same,MIC90,Clostridium cadaveris [3],2 µg/mL
same,MIC50,[Clostridium] innocuum,0.25 µg/mL
same,MIC90,[Clostridium] innocuum,2 µg/mL
same,MIC50,Lacrimispora sphenoides,0.25 µg/mL
same,MIC90,Lacrimispora sphenoides,2 µg/mL
same,MIC50,Cutibacterium acnes,≤ 0.015 µg/mL
same,MIC90,Cutibacterium acnes,≤ 0.015 µg/mL
same,MIC50,Anaerococcus prevotii [4],≤ 0.015 µg/mL
same,MIC90,Anaerococcus prevotii [4],0.03 µg/mL
same,MIC50,Anaerococcus tetradius,≤ 0.015 µg/mL
same,MIC90,Anaerococcus tetradius,0.03 µg/mL
same,MIC50,Finegoldia magna [5],0.03 µg/mL
same,MIC90,Finegoldia magna [5],0.06 µg/mL
same,MIC50,[6],≤ 0.015 µg/mL
same,MIC90,[6],0.03 µg/mL
same,MIC50,[7],0.03 µg/mL
same,MIC90,[7],0.06 µg/mL
same,MIC50,Parvimonas micra [8],0.03 µg/mL
same,MIC90,Parvimonas micra [8],0.06 µg/mL
same,MIC50,Bacteroides fragilis [9],0.125 µg/mL
same,MIC90,Bacteroides fragilis [9],0.125 µg/mL
same,MIC50,Bacteroides caccae [10],0.5 µg/mL
same,MIC90,Bacteroides caccae [10],1 µg/mL
same,MIC50,Bacteroides ovatus [11],0.5 µg/mL
same,MIC90,Bacteroides ovatus [11],1 µg/mL
same,Activity,Bacteroides fragilis [12],0%
same,Activity,Bacteroides caccae [13],0%
same,Activity,Bacteroides ovatus [14],0%
same,MIC50,[15],0.5 µg/mL
same,MIC90,[15],1 µg/mL
same,MIC50,Bacteroides uniformis [16],0.5 µg/mL
same,MIC90,Bacteroides uniformis [16],1 µg/mL
same,MIC50,Phocaeicola vulgatus,0.5 µg/mL
same,MIC90,Phocaeicola vulgatus,1 µg/mL
same,MIC50,Parabacteroides merdae [17],0.5 µg/mL
same,MIC90,Parabacteroides merdae [17],1 µg/mL
same,MIC50,[18],< 0.015 µg/mL
same,MIC90,[18],≤ 0.015 µg/mL
same,Activity,Bacteroides uniformis [19],0%
same,Activity,[20],0%
same,Activity,Parabacteroides merdae [21],0%
same,Activity,Porphyromonas somerae,0%
same,Activity,Prevotella bivia [22],0%
same,Activity,[23],0%
same,Activity,Clostridium cadaveris [24],0%
same,Activity,[25],0%
same,Activity,Anaerococcus prevotii [26],0%
same,Activity,Finegoldia magna [27],0%
same,Activity,[28],0%
same,Activity,[29],0%
same,Activity,Parvimonas micra [30],0%
